One may read the IC50 as the point on the concentration scale where inhibition reaches its midpoint.

These results are taken from ChEMBL document CHEMBL4145601, “Novel Nitric Oxide Donors of Phenylsulfonylfuroxan and 3-Benzyl Coumarin Derivatives as Potent Antitumor Agents” (ACS Med Chem Lett, 2018).

The subject of one series is MCF7. Kind of series: Antiproliferative activity against human MCF7 cells after 48 hrs by MTT assay. Particulars: MCF7, 48 h. The format is functional, cell-based. An outline of the steps: (§1)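 Human tumour lines were HeLa (cervical), SKOV3, OVCA429, OVCA433 and A2780 (ovarian), A549 (non-small cell lung), MDA-MB-231 and MCF-7 (breast), and KB (oral epidermoid). Antiproliferation was read by MTT assay. IC50 is the mean of triplicate determinations.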
In general terms: Tetrazolium dyes change colour on reduction, which living cells bring about.

A short description of series [1]: Antiproliferative activity against human OVCA429 cells after 48 hrs by MTT assay. The series is classed as functional, cell-based. The settings on record: OVCA429, 48 h. A digest of the protocol: as §1
Series [2] can be described thus: Drug metabolism in human A2780 cells assessed as nitric oxide release at 100 uM after 150 mins by Griess assay. The series is classed as ADME, cell-based. Particulars: a2780, 2.5 h.
The next series deals with HeLa. Kind of series: Antiproliferative activity against human HeLa cells after 48 hrs by MTT assay. The series is classed as functional, cell-based. An outline of the steps:
as §1

The subject of a further series is HUVEC. The series can be described thus: Cytotoxicity against HUVEC after 48 hrs by MTT assay. Particulars: Homo sapiens. The series is classed as cell-based. An outline of the steps: (§2)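 Non-tumour human cells were HUVEC (umbilical vein endothelial), T29 (immortalized, nontumorigenic ovarian epithelial), WI-38 (lung fibroblasts) and MCF-10A (nontumorigenic breast epithelial). Viability was read by tetrazolium assay. IC50 is the mean of triplicate determinations.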

In another series the test system is WI-38. Kind of series: Cytotoxicity against human WI38 cells after 72 hrs by MTS assay. The series is classed as cell-based. The settings on record: WI-38, 72 h. A digest of the protocol: as §2
The test system of the next series is MM1.S. The series can be described thus: Antiproliferative activity against human MM1S cells after 72 hrs by MTS assay. The format is functional, cell-based.
The next series concerns KB. Kind of series: Antiproliferative activity against human KB cells after 48 hrs by MTT assay. The series is classed as functional, cell-based. A digest of the protocol:
as §1

Series [3] is described as follows: Antiproliferative activity against human A2780/CDDP cells after 48 hrs by MTT assay. The series is classed as functional, cell-based. A digest of the protocol:
(§3)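 Drug-resistant human tumour lines were A2780/CDDP (cisplatin-resistant ovarian), MDA-MB-231/Gem (gemcitabine-resistant breast), MCF-7/ADR and KB-V. Antiproliferation was read by MTT assay. IC50 is the mean of triplicate determinations.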

A further series deals with A549. The series can be described thus: Antiproliferative activity against human A549 cells after 48 hrs by MTT assay. Particulars: A549, 48 h. The series is classed as functional, cell-based. A digest of the protocol: as §1
A short description of series [4]: Antiproliferative activity against human OVCA433 cells after 48 hrs by MTT assay. Particulars: OVCA433, 48 h. The series is classed as functional, cell-based. A digest of the protocol:
as §1

The nature of series [5]: Cytotoxicity against human T29 cells after 48 hrs by MTT assay. The format is cell-based. Particulars: T29, 48 h. An outline of the steps:
as §2

Series [6] is described as follows: Antiproliferative activity against human KBV cells after 48 hrs by MTT assay. The format is functional, cell-based. An outline of the steps: as §3
Series [7] has as its system A2780. The series can be described thus: Induction of apoptosis in human A2780 cells assessed as increase in late apoptotic cells at 10 to 20 nM measured after 24 hrs by Annexin-V-FITC/propidium iodide staining based flow cytometric method. The format is functional, cell-based. (In general: A flow cytometer gives signals particle by particle.)
Series [8] concerns A2780. The series can be described thus: Antiproliferative activity against human A2780 cells after 48 hrs by MTT assay. The series is classed as functional, cell-based. The settings on record: A2780, 48 h. A digest of the protocol:
as §1

For the next series, the system named is MV4-11. The series can be described thus: Antiproliferative activity against human MV411 cells after 72 hrs by MTS assay. Particulars: MV4-11, 72 h. The format is functional, cell-based. An outline of the steps:
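Human myeloid leukaemia MV-4-11 cells; antiproliferation read by MTS assay. IC50 is the mean of triplicate determinations.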

Another series has as its system SK-OV-3. Kind of series: Antiproliferative activity against human SKOV3 cells after 48 hrs by MTT assay. The series is classed as functional, cell-based. The settings on record: SK-OV-3, 48 h. An outline of the steps: as §1
The subject of a further series is NCI/ADR-RES. Kind of series: Antiproliferative activity against human MCF7/ADR cells after 48 hrs by MTT assay. The format is functional, cell-based. An outline of the steps: as §3
For a further series, the system named is MCF-10A. Kind of series: Cytotoxicity against human MCF10A cells after 72 hrs by MTS assay. The series is classed as cell-based. An outline of the steps:
as §2

Series [9] is described as follows: Resistance ratio of IC50 for human MDA-MB-231/Gem cells to IC50 for human MDA-MB-231 cells. The series is classed as functional. A digest of the protocol: (§4)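 Resistance ratio = IC50 in the resistant line / IC50 in the drug-sensitive parent line. Each IC50 came from MTT assays, mean of triplicate determinations.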
For a further series, the system named is MDA-MB-231. The series can be described thus: Antiproliferative activity against human MDA-MB-231 cells after 48 hrs by MTT assay. The series is classed as functional, cell-based. Particulars: MDA-MB-231, 48 h.
A short description of series [10]: Antiproliferative activity against human MDA-MB-231/Gem cells after 48 hrs by MTT assay. The format is functional, cell-based.
Series [11] is described as follows: Resistance ratio of IC50 for human KBV cells to IC50 for human KB cells. The series is classed as functional. An outline of the steps: as §4

Active and inactive are the calls of the source. No cut-off for these calls is given here. Some results are limits rather than exact numbers.

Regarding `Cc1cc(=O)oc2cc(OCCOc3no[n+]([O-])c3S(=O)(=O)c3ccccc3)ccc12`, the IC50 in the series with MCF7 turned out to be 445 nM; in [1], 41.1 nM; in the series on HeLa it was 62.2 nM; in the series on HUVEC, 130 nM; with WI-38 it was 90 nM; in the series on MM1.S, 21 nM. In addition, the IC50 in the series on KB is 127 nM; in series [3], 85.7 nM; with A549, 45.8 nM; in series [4], 131 nM; in series [5] it was 1800 nM; in series [6], 24.9 nM. The concentration for half-maximal inhibition (IC50) in the series with A2780 [8] came out at 20.9 nM; in the series with MV4-11, 28.3 nM; with SK-OV-3, 47.3 nM; with NCI/ADR-RES it was 157 nM; with MCF-10A it was 660 nM. The Drug metabolism result in [2] was “Metabolite_Detected”. The result with A2780 [7] was Active.

Consider `Nc1ccn([C@@H]2O[C@H](CO)[C@@H](O)C2(F)F)c(=O)n1` [GEMCITABINE], for which, in series [9], the “Ratio IC50” value is greater than 1373. Further, the IC50 in the series on MDA-MB-231 is 36.4 nM; in series [10], greater than 50000 nM.

Turning to `CC[C@]1(O)C[C@H]2CN(CCc3c([nH]c4ccccc34)[C@@](C(=O)OC)(c3cc4c(cc3OC)N(C=O)[C@H]3[C@@](O)(C(=O)OC)[C@H](OC(C)=O)[C@]5(CC)C=CCN6CC[C@]43[C@@H]65)C2)C1` [VINCRISTINE], the IC50 in the series with KB came out at 0.65 nM; in series [6], 417 nM. For the same compound, in series [11], the “Ratio IC50” value was 646.
